The nature of test [1]: Selectivity for human cloned CB2 receptor over Sprague Dawley rat brain membrane CB1 receptor.
Test [2] concerns the target T1, Cannabinoid receptor 2 (Homo sapiens, UniProt P34972). Briefly: Agonist activity at human CB2 receptor expressed in CHO cells by [35S]GTP-gamma-S binding assay relative to CP-55940. It is filed as functional, cell-based. In outline: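 Same hCB2-CHO membrane [35S]GTPγS assay (10 µM GDP, 0.1 nM radioligand, 1.5 h, 30 °C). Net stimulation at each concentration was expressed as percent of that given by 3 µM CP-55,940, run as an internal standard in each experiment. Emax came from nonlinear regression of the concentration-effect curves, mean ± SEM of 3-6 experiments in triplicate.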
A general note: GTPγS is a poorly hydrolysed GTP analogue; its binding reports G protein activation.

Test [3] concerns the target T1, Cannabinoid receptor 2. Briefly: Agonist activity at human CB2 receptor expressed in CHO cells by [35S]GTP-gamma-S binding assay. It counts as functional, cell-based. The method, boiled down:
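[35S]GTPγS binding on membranes of CHO cells stably expressing human CB2. 10 µg membrane protein was incubated 1.5 h at 30 °C in 50 mM Tris-HCl pH 7.4, 3 mM MgCl2, 0.2 mM EGTA, 100 mM NaCl, with 10 µM GDP, 0.1 nM [35S]GTPγS, 0.1% BSA and agonist over a concentration range. Nonspecific binding was set with 20 µM GTPγS. Filtration was followed by scintillation counting. EC50 came from nonlinear regression, 3-6 experiments in triplicate.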

Test [4] addresses T1, Cannabinoid receptor 2. Briefly: Displacement of [3H]CP-55940 from human cloned CB2 receptor. (In general: Loss of bound radioactivity is the signal in a displacement assay; it reports binding, not function.)
The target in a further test is Cannabinoid receptor 1 (Rattus norvegicus, UniProt P20272). Briefly: Displacement of [3H]CP-55940 from CB1 receptor in Sprague-Dawley rat brain membrane. It is filed as cell membranes.
Cannabinoid receptor 1, sequence (P20272 whole entry): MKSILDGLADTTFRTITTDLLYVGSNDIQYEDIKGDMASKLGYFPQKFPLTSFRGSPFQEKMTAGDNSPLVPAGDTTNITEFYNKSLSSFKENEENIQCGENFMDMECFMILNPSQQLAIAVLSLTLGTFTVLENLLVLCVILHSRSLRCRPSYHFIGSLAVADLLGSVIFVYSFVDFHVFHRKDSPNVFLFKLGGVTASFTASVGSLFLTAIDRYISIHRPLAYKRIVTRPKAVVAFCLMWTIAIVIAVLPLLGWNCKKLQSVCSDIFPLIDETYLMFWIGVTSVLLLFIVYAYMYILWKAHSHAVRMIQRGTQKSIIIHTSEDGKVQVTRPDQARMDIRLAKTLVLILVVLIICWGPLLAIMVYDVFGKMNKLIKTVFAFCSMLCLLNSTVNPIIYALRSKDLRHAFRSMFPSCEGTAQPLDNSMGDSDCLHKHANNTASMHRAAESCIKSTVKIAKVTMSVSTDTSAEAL
Test [5] has as its target T1, Cannabinoid receptor 2. As to conditions: CHO, 3 uM.

T1 sequence (P34972 whole entry): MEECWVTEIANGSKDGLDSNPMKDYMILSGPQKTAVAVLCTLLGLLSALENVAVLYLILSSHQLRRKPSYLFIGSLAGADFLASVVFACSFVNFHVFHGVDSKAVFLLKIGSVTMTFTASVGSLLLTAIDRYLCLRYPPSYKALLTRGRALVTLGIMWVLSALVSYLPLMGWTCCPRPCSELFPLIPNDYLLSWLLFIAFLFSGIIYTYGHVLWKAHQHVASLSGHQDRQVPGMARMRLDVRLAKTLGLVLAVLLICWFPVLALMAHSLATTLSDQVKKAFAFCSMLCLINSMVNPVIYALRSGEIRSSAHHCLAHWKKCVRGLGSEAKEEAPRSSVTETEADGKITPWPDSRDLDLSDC

One may read the Emax as the greatest response seen or fitted, relative to the assay's reference. As usually defined, the EC50 is the concentration giving half of the maximal effect. The low end stands for higher potency in that assay, the high end for lower potency in that assay. Broadly, the Ki is a dissociation constant, usually derived from enzyme kinetics or from competition with a known ligand. Higher therefore signals weaker binding. As to `CCCCCC(C)(C)c1ccc([C@@H]2CCC[C@@H](O)C2)cc1` (relative stereo), in test [1], the Ratio Ki stood at 4.8. The molecule also gave an Emax on Cannabinoid receptor 2 [2] of 66%. Further, the EC50 at Cannabinoid receptor 2 [3] amounted to 39.6 nM. Moreover, the inhibitory constant (Ki) turned out to be 215 nM on Cannabinoid receptor 2 [4] and 1030 nM on Cannabinoid receptor 1.

`CCC(C)(C)c1ccc([C@H]2CCC[C@@H](O)C2)cc1` (relative stereo): the Ratio Ki in test [1] was over 2.5. In addition, the Ki at Cannabinoid receptor 2 [4] was 3970 nM; on Cannabinoid receptor 1 it was over 10000 nM.

In the case of `CCCCCCCC(C)(C)c1ccc([C@@H]2CCC[C@@H](O)C2)cc1`, in test [1], the Ratio Ki turned out to be 1.3. The inhibitory constant (Ki) worked out at 154 nM on Cannabinoid receptor 2 [4] and 193 nM at Cannabinoid receptor 1.

As for `CCCCCC(C)(C)c1ccc([C@@H]2C[C@H](O)CC[C@H]2CCCO)cc1` (relative stereo), the Ratio Ki in test [1] turned out to be 1.4. For the same molecule, the figures for the inhibition constant Ki at Cannabinoid receptor 2 [4] and at Cannabinoid receptor 1 were 221 nM and 308 nM, respectively.

As for `CCCC(C)(C)c1ccc([C@@H]2CCC[C@@H](O)C2)cc1` (relative stereo), the Ratio Ki in test [1] was 5.7. The figures for the Ki at Cannabinoid receptor 2 [4] and on Cannabinoid receptor 1 were 1510 nM and 8630 nM, respectively.

As for `CCCCC(C)(C)c1ccc([C@H]2CCC[C@@H](O)C2)cc1` (relative stereo), in test [1], the Ratio Ki is over 16. Besides, the Ki at Cannabinoid receptor 2 [4] is 639 nM; at Cannabinoid receptor 1, over 10000 nM.

Consider `CCCCCCCCC(C)(C)c1ccc([C@@H]2CCC[C@@H](O)C2)cc1` (relative stereo), for which, in test [1], the Ratio Ki worked out at 0.7. In addition, the values for the inhibitory constant (Ki) at Cannabinoid receptor 2 [4] and at Cannabinoid receptor 1 were 1080 nM and 749 nM, respectively.

`CCCCCCC(C)(C)c1ccc([C@H]2CCC[C@@H](O)C2)c(O)c1` displayed a Ki on Cannabinoid receptor 1 of 2.2 nM.

`CCCCCCC(C)(C)c1ccc([C@@H]2C[C@H](O)CC[C@H]2CCCO)c(O)c1` gave an Emax at Cannabinoid receptor 2 [5] of 85%.

Turning to `CCCCCCCC(C)(C)c1ccc([C@@H]2C[C@H](O)CC[C@H]2CCCO)cc1` (relative stereo), in test [1], the Ratio Ki came out at 1.5. For the same molecule, the Ki was determined as 173 nM on Cannabinoid receptor 2 [4] and 266 nM at Cannabinoid receptor 1.

Regarding `CCCCCCC(C)(C)c1ccc([C@@H]2C[C@H](O)CC[C@H]2CCCO)cc1` (relative stereo), the Ratio Ki in test [1] came out at 2.3. Further, the values for the Ki at Cannabinoid receptor 2 [4] and at Cannabinoid receptor 1 were 238 nM and 547 nM, respectively.

Regarding `CCCCC(C)(C)c1ccc([C@@H]2C[C@H](O)CC[C@H]2CCCO)cc1` (relative stereo), in test [1], the Ratio Ki worked out at 0.8. In addition, the figures for the Ki on Cannabinoid receptor 2 [4] and at Cannabinoid receptor 1 were 700 nM and 579 nM, respectively.

Regarding `CCCCCCCCC(C)(C)c1ccc([C@@H]2C[C@H](O)CC[C@H]2CCCO)cc1` (relative stereo), in test [1], the Ratio Ki was found to be 1.3. Also, the values for the Ki at Cannabinoid receptor 2 [4] and at Cannabinoid receptor 1 were 421 nM and 566 nM, respectively.

As to `CCCC(C)(C)c1ccc([C@@H]2C[C@H](O)CC[C@H]2CCCO)cc1` (relative stereo), in test [1], the Ratio Ki stood at 2.1. Also, the values for the Ki on Cannabinoid receptor 2 [4] and at Cannabinoid receptor 1 were 1780 nM and 3800 nM, respectively.

As for `CCCCCCC(C)(C)c1ccc([C@@H]2CCC[C@@H](O)C2)cc1` (relative stereo), the Ratio Ki in test [1] is 3.6. The Ki came out at 178 nM on Cannabinoid receptor 2 [4] and 645 nM at Cannabinoid receptor 1.

As to `CCCCCC(C)(C)c1ccc([C@H]2CCC[C@@H](O)C2)cc1` (relative stereo), in test [1], the Ratio Ki stood at 4.6. The Ki on Cannabinoid receptor 2 [4] stood at 460 nM; on Cannabinoid receptor 1, 2110 nM.

Regarding `CC(C)(C)c1ccc([C@@H]2CCC[C@@H](O)C2)cc1` (relative stereo), the Ki at Cannabinoid receptor 2 [4] and at Cannabinoid receptor 1 was over 10000 nM each time.

For the molecule `CC(C)(C)c1ccc([C@H]2CCC[C@@H](O)C2)cc1` (relative stereo), the inhibition constant Ki at Cannabinoid receptor 2 [4] and on Cannabinoid receptor 1 was over 10000 nM each time.

For the molecule `CCCCCCC(C)(C)c1ccc([C@H]2CCC[C@@H](O)C2)cc1` (relative stereo), the Ratio Ki in test [1] is 13. In addition, the Ki on Cannabinoid receptor 2 [4] is 231 nM; on Cannabinoid receptor 1, 2950 nM.

On to `CCCCCCCCC(C)(C)c1ccc([C@H]2CCC[C@@H](O)C2)cc1` (relative stereo), for which the Ratio Ki in test [1] amounted to 1.5. Further, the figures for the Ki on Cannabinoid receptor 2 [4] and on Cannabinoid receptor 1 were 1120 nM and 1710 nM, respectively.

`CC(C)(C)c1ccc([C@@H]2C[C@H](O)CC[C@H]2CCCO)cc1` (relative stereo): the Ki on Cannabinoid receptor 2 [4] and on Cannabinoid receptor 1 was over 10000 nM in each case.

With `CCCCCCCC(C)(C)c1ccc([C@H]2CCC[C@@H](O)C2)cc1` (relative stereo), in test [1], the Ratio Ki amounted to 1.2. Moreover, the Ki is 672 nM at Cannabinoid receptor 2 [4] and 786 nM at Cannabinoid receptor 1.

On to `CCC(C)(C)c1ccc([C@@H]2C[C@H](O)CC[C@H]2CCCO)cc1` (relative stereo), for which the Ratio Ki in test [1] was over 7.3. The Ki at Cannabinoid receptor 2 [4] was 1360 nM; on Cannabinoid receptor 1, over 10000 nM.

Take `CCCC(C)(C)c1ccc([C@H]2CCC[C@@H](O)C2)cc1` (relative stereo): the Ratio Ki in test [1] is over 4.9. The results for the Ki on Cannabinoid receptor 2 [4] and on Cannabinoid receptor 1 were 2060 nM and over 10000 nM, respectively.

Regarding `CCC(C)(C)c1ccc([C@@H]2CCC[C@@H](O)C2)cc1` (relative stereo), the Ratio Ki in test [1] was over 2.7. The Ki was 3760 nM on Cannabinoid receptor 2 [4] and over 10000 nM at Cannabinoid receptor 1.

For the molecule `CCCCC(C)(C)c1ccc([C@@H]2CCC[C@@H](O)C2)cc1` (relative stereo), the Ratio Ki in test [1] came out at 3.2. In addition, the figures for the Ki at Cannabinoid receptor 2 [4] and at Cannabinoid receptor 1 were 546 nM and 1730 nM, respectively.

The record behind these values is ChEMBL document CHEMBL1144670, “Synthesis and pharmacology of 1-deoxy analogs of CP-47,497 and CP-55,940” (Bioorg Med Chem, 2008).
